{
  "source": "ChEMBL document CHEMBL1132217",
  "about": "“Syntheses of biotinylated alpha-galactosylceramides and their effects on the immune system and CD1 molecules” (1999)",
  "format_in_all_cases": "functional",
  "key": {"[1]": {"species_on_record": "Mus musculus", "experiment": "[3H]TdR uptake measured by spleen cell proliferation assay by adding compound dose of 100 ng/mL", "summary_of_the_method": "(§1)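 Spleens from female C57BL/6 mice dissociated in RPMI 1640, red cells lysed with Tris NH4Cl, washed three times in PBS. Cells (2.5 × 10^5/well, 10% FCS RPMI 1640) cultured with sample or DMSO vehicle (0.001–0.1%) for 18 h at 37 °C, 5% CO2; [3H]TdR 0.5 μCi/well added, uptake counted by liquid scintillation 8 h later. Mean ± S.D.; p < 0.05 vs vehicle.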"}, "[2]": {"species_on_record": "Mus musculus", "experiment": "[3H]-TdR uptake measured by spleen cell proliferation assay by adding compound dose of 1 ng/mL", "summary_of_the_method": "as §1"}, "[3]": {"species_on_record": "Mus musculus", "experiment": "[3H]TdR uptake measured by spleen cell proliferation assay by adding compound dose of 10 ng/mL", "summary_of_the_method": "as §1"}},
  "data": [
    {"smiles": "CCCCCCCCCCCCCCC[C@@H](O)[C@H](CO[C@H]1O[C@@H](CO)[C@H](O)[C@H](O)[C@@H]1O)NC(=O)CCCCCCCCCCNC(=O)CCCCCNC(=O)CCCC[C@@H]1SC[C@@H]2NC(=O)N[C@@H]21", "values": [
      {"measurement": "Incorporation", "setting": "[1]", "result": 14588, "unit": "c.p.m."},
      {"measurement": "Incorporation", "setting": "[2]", "result": 4628, "unit": "c.p.m."},
      {"measurement": "Incorporation", "setting": "[3]", "result": 8665, "unit": "c.p.m."}
    ]},
    {"smiles": "CCCCCCCCCCCCCCCC[C@H](CO[C@H]1O[C@@H](CO)[C@H](O)[C@H](O)[C@@H]1O)NC(=O)CCCCCCCCCCNC(=O)CCCCCNC(=O)CCCC[C@@H]1SC[C@@H]2NC(=O)N[C@@H]21", "values": [
      {"measurement": "Incorporation", "setting": "[1]", "result": 9427, "unit": "c.p.m."},
      {"measurement": "Incorporation", "setting": "[2]", "result": 4803, "unit": "c.p.m."},
      {"measurement": "Incorporation", "setting": "[3]", "result": 5330, "unit": "c.p.m."}
    ]},
    {"smiles": "CCCCCCCCCCCCCC[C@@H](O)[C@@H](O)[C@H](CO[C@H]1O[C@@H](CO)[C@H](O)[C@H](O)[C@@H]1O)NC(=O)CCCCCCCCCCNC(=O)CCCCCNC(=O)CCCC[C@@H]1SC[C@@H]2NC(=O)N[C@@H]21", "note": "(stereo in doubt; form 1)", "values": [
      {"measurement": "Incorporation", "setting": "[1]", "result": 5463, "unit": "c.p.m."},
      {"measurement": "Incorporation", "setting": "[2]", "result": 4811, "unit": "c.p.m."},
      {"measurement": "Incorporation", "setting": "[3]", "result": 4833, "unit": "c.p.m."}
    ]},
    {"smiles": "CCCCCCCCCCCCCCCCCCCCCCCCCC(=O)N[C@@H](CO[C@H]1O[C@H](CO)[C@H](O)[C@H](O)[C@H]1O)[C@H](O)[C@H](O)CCCCCCCCCCCCCC", "note": "[RGI-7000]", "values": [
      {"measurement": "Incorporation", "setting": "[1]", "result": 17636, "unit": "c.p.m."},
      {"measurement": "Incorporation", "setting": "[2]", "result": 13499, "unit": "c.p.m."},
      {"measurement": "Incorporation", "setting": "[3]", "result": 17438, "unit": "c.p.m."}
    ]}
  ]
}
